Rows were chosen to be rich in hits. Some 2.9% of all compounds tested hit in one or more screens of this group.
DENV2 CPE: DENV2-induced cell death inhibition; DENV2-infected cells, cytopathic effect rescue, plate reader; CPE inhibition, % at 9.99 µM; actives 1.7% (n = 350,000); in the data active = CPE inhibition above about 20%, passing the limit was not always enough; inconclusive = no clear call, values can overlap the other calls; tested in BHK-21 cells;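 also: 0% = median of neutral control wells and 100% = median of positive control wells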
SIRT5 inh: inhibitors of human sirtuin-5 desuccinylase; Q9NXA8; Purified SirT5, succinyl-peptide AMC, trypsin-coupled fluorescence; inhibition, % at 15 µM; actives 1.1% (n = 330,000); AID 652115; in the data active = inhibition above about 15%; inconclusive = no clear call, values can overlap the other calls
Target sequence (Q9NXA8 whole entry, looked up): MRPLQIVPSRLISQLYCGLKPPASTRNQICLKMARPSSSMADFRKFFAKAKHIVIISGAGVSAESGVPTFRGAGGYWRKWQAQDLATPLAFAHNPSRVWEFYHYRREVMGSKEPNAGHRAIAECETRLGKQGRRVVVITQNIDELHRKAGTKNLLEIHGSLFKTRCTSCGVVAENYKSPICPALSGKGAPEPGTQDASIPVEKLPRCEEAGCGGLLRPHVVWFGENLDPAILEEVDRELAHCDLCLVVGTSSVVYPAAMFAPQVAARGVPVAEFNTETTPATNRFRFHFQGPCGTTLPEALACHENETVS
S100A4 inh HTS: inhibitors of human S100A4 binding to myosin IIA peptide. P26447. S100A4/TAMRA-MyoIIA peptide fluorescence polarization. inhibition, % at 10.7 µM. actives 0.14% (n = 360,000);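 active = mean inhibition of at least 70% across replicates, with every replicate also reaching that level; inconclusive = mean inhibition reaches 70% but some replicates fall short; inactive = mean inhibition below 70%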
Target sequence (P26447 whole entry, looked up): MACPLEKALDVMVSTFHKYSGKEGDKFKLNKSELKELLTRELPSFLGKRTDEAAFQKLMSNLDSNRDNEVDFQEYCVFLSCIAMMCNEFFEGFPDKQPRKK
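Test system: S100A4 monomer protein. Medium: HEPES buffer with Ca2+, pH 7.2. Reagent: fluorescent myosin IIA peptide, 5 nM. Compound dosing: single-point compound testing. Timing: 5 min between mix addition and reading. Benchmarks: DMSO neutral and TFP positive wells.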
PGC1a acetyl inh: modulators of PGC1a acetylation. U2OS PGC1a acetylation, AlphaScreen anti-acetyl-lysine; with virally co-expressed GCN5 acetyltransferase. inhibition, % at 15.6 µM. actives 0.17% (n = 350,000). AID 651687;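 active = every replicate shows inhibition of at least 40%; inconclusive = mean inhibition at least 40% but some replicate below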;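 also: 0% = neutral control wells and 100% = positive control wells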
Statin myotox sup: suppression of simvastatin myotoxicity. C2C12 myotubes + simvastatin, ATP luminescence, 48 h; scaled: DMSO 0, geranylgeraniol control 100. actives 0.78% (n = 330,000). rescue of ATP level, % at 7.49 µM;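 active = mean ATP rescue above about 67%, or every replicate alone reaching that limit, limit read from the data, passing the limit was not always enough; inconclusive = no clear call, values can overlap the other calls; inactive = mean under the limit and some replicate under it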;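 also: myotubes were challenged with 10 µM simvastatin during compound exposure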
An asterisk follows results filed as active; u = inconclusive; x = no result shown.

SMILES	DENV2 CPE	SIRT5 inh	S100A4 inh HTS	PGC1a acetyl inh	Statin myotox sup
CC(C)CN(C(=O)CSc1nnc(-c2cccs2)n1N)c1c(N)n(Cc2ccccc2)c(=O)[nH]c1=O	-2.2	2.1	-3.9	x	x
C[C@@H]1CN([C@H](C)CO)C(=O)c2cccc(NS(=O)(=O)c3ccccc3)c2O[C@@H]1CN(C)S(=O)(=O)c1cn(C)cn1	-1.2	1.2	-19.3	-8.7	44.0
CCCNC(=O)C[C@@H]1CC[C@@H]2[C@H](COc3ccc(NC(=O)c4ccc5c(c4)OCO5)cc3C(=O)N2C)O1	2.5	1.8	4.1	3.9	-3.2
O=C(CN1CCCCC1)Nc1ccc(C(F)(F)F)cc1Cl	6.5	-4.4	2.9	-17.3	90.6*
C[C@@H]1CN([C@@H](C)CO)C(=O)c2cc(NC(=O)Cc3cn(C)c4ccccc34)ccc2O[C@H]1CN(C)Cc1ccc(Cl)c(Cl)c1	-7.1	26.0*	-6.5	-7.0	24.7
COc1ccc(O)c(C(=O)c2cnc3c(c2)c(C)nn3CCO)c1	u	19.4*	22.6	7.2	-0.2
Cc1oc(-c2cccc(Cl)c2)nc1CN(C)C1CCOC1 (centres undefined)	u	-0.6	-3.8	x	x
CCCC(=O)Nc1cc(OC)c(NC(=S)Nc2cccc(C)c2)cc1OC	91.6*	1.9	-7.1	x	-7.6
COC(=O)C[C@@H]1C[C@@H]2c3cc(NS(C)(=O)=O)ccc3O[C@@H]2[C@H](CO)O1	7.0	-2.3	-6.4	-1.5	0.3
C[C@@H]1CN([C@@H](C)CO)C(=O)c2cc(C3=CCCC3)cnc2O[C@@H]1CN(C)C(=O)NC1CCCC1	-4.3	3.1	-34.1	4.1	8.8
C[C@@H]1CCCCO[C@H](CN(C)Cc2ccc(C(=O)O)cc2)[C@H](C)CN([C@@H](C)CO)C(=O)c2cc(NC(=O)CCCN(C)C)ccc2O1	-2.3	1.4	2.2	0.9	x
O=C(CCc1nnc(Cc2cccc(C(F)(F)F)c2)o1)NCC(F)(F)F	5.8	17.7*	-1.3	x	x
CC=Cc1ccc2n(c1=O)C[C@H]1[C@H](CO)[C@@H](C(=O)NC3CCCC3)N[C@@H]21 (mixture of isomers)	0.9	-1.6	5.7	8.9	x
Cn1c(=O)oc2cc(S(=O)(=O)N3CCCC(C(=O)NCCN4CCOCC4)C3)ccc21 (centres undefined)	83.4*	-0.3	1.3	-2.5	x
COc1ccccc1NC(=O)N1CC[C@H]2[C@@H]1c1cc(C#Cc3ccc(F)cc3)ccc1N(C)[C@H]2CO	34.2*	11.4	27.4	-2.9	-17.0
CCCc1cc(=O)oc2c(C)c(OCC(=O)N3C[C@H]4C[C@@H](C3)c3cccc(=O)n3C4)ccc12	28.7*	x	-3.7	5.5	1.3
Cc1ccc(S(=O)(=O)Nc2ccc3c(c2)C(=O)N([C@H](C)CO)C[C@@H](C)[C@@H](CN(C)S(=O)(=O)c2ccc(Cl)cc2)OCCCC[C@@H](C)O3)cc1	-19.5	x	x	-17.9	x
C[C@H](CO)N1C[C@H](C)[C@H](CN(C)Cc2ccc3c(c2)OCO3)Oc2c(NC(=O)c3ccc(-c4nccs4)cc3)cccc2C1=O	-3.0	5.4	-36.2	-6.8	-36.3
CN1C(=O)c2cc(NC(=O)c3cccs3)ccc2OC[C@@H]2O[C@@H](CC(=O)N3CCCCC3)CC[C@H]21	4.5	-3.3	-2.0	5.3	9.0
O=C(C[C@H]1CC[C@H]2[C@@H](COC[C@H](O)CN2S(=O)(=O)c2ccc(F)cc2)O1)N[C@@H]1CCN(Cc2ccccc2)C1	-2.2	-27.3	-11.8	5.6	-5.0
CCCc1ccc2oc(C(=O)N(Cc3ccncc3)CC3CCCO3)c(C)c2c1 (centres undefined)	-6.0	2.6	4.0	x	-0.6
C[C@@H]1CCCCO[C@@H](CN(C)C(=O)Nc2cccc3ccccc23)[C@H](C)CN([C@@H](C)CO)C(=O)c2cc(NS(=O)(=O)c3cn(C)cn3)ccc2O1	21.5*	x	x	-11.6	x
Oc1c(Cl)cc(Cl)cc1/C=N/c1nccs1	x	x	x	-5.5	15.4
O=C(O)C[C@@H]1C=C[C@@H](NC(=O)Nc2ccccc2)[C@H](CO)O1	-3.1	1.2	-0.4	-5.1	11.1
COc1ccc(NC(=O)COc2cccc3c2CCNC3=O)cc1	-3.6	-0.1	1.1	x	x
SMILES	DENV2 CPE	SIRT5 inh	S100A4 inh HTS	PGC1a acetyl inh	Statin myotox sup
Cn1cnc(S(=O)(=O)N2CCCCN3[C@H](CO)[C@@H](c4ccc(C#CC5CCCC5)cc4)[C@@H]3C2)c1	5.3	2.9	5.8	3.4	5.6
Cc1noc(C)c1NC(=O)Nc1ccc2c(c1)C(=O)N([C@@H](C)CO)C[C@@H](C)[C@H](CN(C)C(=O)Nc1cccc3ccccc13)O2	13.0	-5.5	5.0	-9.6	7.9
CCC(C)c1cc(S(=O)(=O)N2CCOCC2)ccc1OC (centres undefined)	x	x	x	-24.2	82.4*
O=C(CN1CCOCC1)NCC[C@H]1CC[C@@H](NS(=O)(=O)c2ccc(F)cc2)[C@H](CO)O1	1.3	4.1	-1.5	9.4	-5.3
CC(C)(C)N(Cc1ccccc1)C(=O)COC(=O)C1CCN(c2ccc(C(F)(F)F)cn2)CC1	43.9*	-14.1	-5.2	18.4	3.2
CC(C)COc1ccc(S(=O)(=O)NNC(=O)c2cc3ccccc3o2)cc1	x	x	x	-16.2	x
O=[N+]([O-])c1ccc(O)c(/C=N/n2cnc3ccccc32)c1	70.4*	3.0	4.5	3.7	-14.6
C(=N\c1nccs1)/Nc1nccs1	x	x	x	3.6	98.1*
O=[N+]([O-])c1c(NCCCO)cc(N2CCCCCC2)c2nonc12	37.4*	0.7	-0.8	5.9	-2.6
C[C@@H]1CN([C@H](C)CO)C(=O)c2cc(-c3cccc(C(=O)N(C)C)c3)cnc2O[C@H]1CN(C)C	7.9	2.9	-7.9	12.6	-0.4
COC(=O)[C@H]1[C@H](CO)[C@H]2Cn3c(ccc(C4=CCCCC4)c3=O)[C@H]2N1CC1CCCCC1	u	3.4	-12.8	x	u
COc1ccc(C)cc1NC(=O)CCNC(=O)Cn1cnc2ccccc2c1=O	7.0	17.9*	-22.1	8.6	-18.4

Screens (PubChem)
